We go through 49 compounds from ChEMBL document CHEMBL1131473, “A novel class of orally active non-peptide bradykinin B2 receptor antagonists. 1. Construction of the basic framework” (J Med Chem, 1998).

In one data set the test system is Cavia porcellus. As to the kind of experiment: In vivo functional antagonistic activity against BK-induced bronchoconstriction in guinea pigs at an oral dose of 1 mg/kg. Summed up:
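Male Hartley guinea pigs (470-750 g), fasted, anesthetized with pentobarbital (30 mg/kg ip), ventilated, given alcuronium iv and propranolol sc. BK (5 μg/kg iv) raised pulmonary insufflation pressure, measured by modified Konzett–Rössler. Compound in 0.5% methylcellulose, or vehicle, was given by oesophageal cannula. BK was repeated 30 min later. Response expressed as ΔPIP after drug over ΔPIP before drug ×100; Student's t-test vs control.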

For a further data set, the target named is T1, B2 bradykinin receptor (Cavia porcellus, UniProt O70526).
T1 sequence (O70526 whole entry): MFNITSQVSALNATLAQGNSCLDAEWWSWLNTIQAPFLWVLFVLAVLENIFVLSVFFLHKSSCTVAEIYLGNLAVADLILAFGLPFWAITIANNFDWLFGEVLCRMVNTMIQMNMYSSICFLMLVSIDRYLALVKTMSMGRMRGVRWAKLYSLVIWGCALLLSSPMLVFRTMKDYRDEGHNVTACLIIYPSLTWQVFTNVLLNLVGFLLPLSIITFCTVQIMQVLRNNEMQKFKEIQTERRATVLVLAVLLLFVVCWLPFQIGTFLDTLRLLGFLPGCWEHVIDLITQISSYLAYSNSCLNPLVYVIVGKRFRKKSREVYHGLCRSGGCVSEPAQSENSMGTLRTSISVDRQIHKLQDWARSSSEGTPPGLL
As to the kind of experiment: In vitro for inhibition of specific binding of [3H]BK (0.06 nM) to bradykinin receptor B2 in guinea pig ileum membrane preparations. The format is cell membranes. The gist of the method:
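Ileal membranes from male Hartley guinea pigs, prepared in TES/1,10-phenanthroline pH 6.8 by 1000g then 100000g spins. Assay buffer held bacitracin, DTT, 1 μM captopril and 0.1% BSA. Membranes (0.2 mg protein/mL) incubated with [3H]BK (final 0.06 nM) and varying compound concentrations for 60 min at room temperature. Bound ligand filtered on GF/B and counted by scintillation; nonspecific binding taken with 1 μM unlabeled BK.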

Data set [1] can be described thus: Compound at a dose of 10 mg/kg was orally administered to rats and Half-life value was reported. The format is ADME, organism-based. The arrangement: dose 10 mg/kg, route oral. As to conditions: rat, in vivo, po. The gist of the method: (§1)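 Male Sprague-Dawley rats (3), starved overnight, given compound orally in 0.5% methocel (0.5 mL/100 g). Femoral-artery blood sampled at 0, 0.5, 1, 2, 4 and 6 h. Intravenous arm used a DMSO solution into the femoral vein, sampled 0 min–6 h. Plasma extracted with CHCl3, dried, reconstituted in MeOH and quantified by HPLC peak area against spiked time-0 plasma standards.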

The nature of data set [2]: Compound at a dose of 10 mg/kg was orally administered to rats and Area under curve was reported. The format is ADME, organism-based. The arrangement: dose 10 mg/kg, route oral. Particulars: rat, in vivo, po. Summed up: as §1
Data set [3] is described as follows: Compound at a dose of 10 mg/kg was orally administered to rats and Bioavailability was reported. In kind it is ADME, organism-based. As to conditions: rat, in vivo, po, read-out: BA. The gist of the method:
as §1

The nature of data set [4]: Compound at a dose of 10 mg/kg was orally administered to rats and maximum plasma concentration was reported. The format is ADME, organism-based. Also noted: dose 10 mg/kg, route oral. As to conditions: rat, po. Summed up:
as §1

The structures appear in SMILES notation. Some results are limits rather than exact numbers.

Consider `CCCC(=O)NCC(=O)N(C)c1ccc(Cl)c(COc2cccn3c(Br)c(C)nc23)c1Cl`, for which, in the data set with Cavia porcellus, the inhibition in vivo at 1 mg/kg was 52.7%. Further, the IC50 at B2 bradykinin receptor came out at 8.9 nM. The half-life in data set [1] is 18 min. In data set [2], the AUC came out at 11700 ng·h/mL. Besides, the bioavailability in data set [3] came to 90%. Besides, in data set [4], the concentration peaked (Cmax) at 9970 ng/mL.
As for `Cc1nc2c(OCc3c(Cl)ccc(N(C)C(=O)CNC(=O)CN(C)C)c3Cl)cccn2c1Br`, the inhibition in vivo at 1 mg/kg in the data set on Cavia porcellus is 72.4%. The compound also displayed an IC50 at B2 bradykinin receptor of 2.4 nM. For the same compound, in data set [1], the half-life was 18 min. This compound also gave an AUC in data set [2] of 940 ng·h/mL. Also, in data set [3], the bioavailability amounted to 32.8%. Moreover, the Cmax in data set [4] was determined as 290 ng/mL.
`CCOC(=O)c1c(C)nc2c(OCc3c(Cl)cccc3Cl)cccn12`: the 50% inhibitory concentration (IC50) at B2 bradykinin receptor was > 100000 nM.
Still for that read-out and setting: the value for `Cc1nc2c(OCc3c(Cl)ccc(N(C)S(C)(=O)=O)c3Cl)cccn2c1Br` was 2100 nM.
On the same count and under the same terms, then `C#CCOCc1c(C)nc2c(OCc3c(Cl)cccc3Cl)cccn12`, with 7600 nM; and `Cc1nc2c(OCc3c(Cl)ccc(N(C)C(=O)CN)c3Cl)cccn2c1Br`, with 380 nM.
Same read-out and setting: the value for `COC(=O)N(C)c1ccc(Cl)c(COc2cccn3c(Br)c(C)nc23)c1Cl` was 1400 nM; that for `Cc1nc2c(OCc3c(F)cccc3Cl)cccn2c1Br` was 1500 nM.
For the compound `Clc1cccc(Cl)c1COc1cccn2ccnc12`, the IC50 at B2 bradykinin receptor is 31000 nM.
Same read-out and setting: then `Cc1nc2c(OCc3c(Cl)cccc3Cl)cccn2c1CO`, with 7500 nM; and `COCC(=O)N(C)c1ccc(Cl)c(COc2cccn3c(Br)c(C)nc23)c1Cl`, with 580 nM; and `CC(=O)NC(C)C(=O)N(C)c1ccc(Cl)c(COc2cccn3c(Br)c(C)nc23)c1Cl` (stereo not drawn), with 770 nM.
Still for that read-out and setting: then `CC(=O)N(Cc1c(Cl)cccc1Cl)c1cccn2c(Br)c(C)nc12`, with > 100000 nM.
The same measure, in the same setting: the value for `CC(=O)NCC(=O)N(C)c1ccc(Cl)c(COc2cccn3c(Br)c(C)nc23)c1Cl` was 16 nM.
As to `Cc1nc2c(OCc3c(Cl)cccc3Cl)cccn2c1Br`, the IC50 at B2 bradykinin receptor worked out at 230 nM.
Same read-out and setting: the value for `Cc1nc2c(COc3c(Cl)cccc3Cl)cccn2c1Br` was > 100000 nM; that for `COc1ccc(Cl)c(COc2cccn3c(Br)c(C)nc23)c1Cl` was 540 nM; that for `CC(=O)Nc1ccc(Cl)c(COc2cccn3c(Br)c(C)nc23)c1Cl` was 1800 nM.
Same read-out and setting: the value for `Cc1nc2c(C(=O)Nc3c(Cl)cccc3Cl)cccn2c1Br` was > 100000 nM; that for `CCN(C(C)=O)c1ccc(Cl)c(COc2cccn3c(Br)c(C)nc23)c1Cl` was 150 nM.
As to `CCN(C)c1ccc(Cl)c(COc2cccn3c(Br)c(C)nc23)c1Cl`, the IC50 on B2 bradykinin receptor was determined as 410 nM.
`CC(=O)OCC(=O)N(C)c1ccc(Cl)c(COc2cccn3c(Br)c(C)nc23)c1Cl` had an IC50 at B2 bradykinin receptor of 500 nM.
Same read-out and setting: then `Cc1nc2c(OCc3c(Cl)ccc(Cl)c3Cl)cccn2c1Br`, with 490 nM; and `CCC(=O)N(C)c1ccc(Cl)c(COc2cccn3c(Br)c(C)nc23)c1Cl`, with 72 nM; and `Cc1cn2cccc(OCc3c(Cl)cccc3Cl)c2n1`, with 4500 nM.
Still for that read-out and setting: the value for `CC(=O)N(C)c1c(Cl)cc(Cl)c(COc2cccn3c(Br)c(C)nc23)c1Cl` was 420 nM; that for `Cc1nc2c(OCc3c(Cl)ccc([N+](=O)[O-])c3Cl)cccn2c1Br` was 42 nM; that for `Cc1nc2c(OCc3c(Cl)cccc3Cl)cccn2c1Cl` was 200 nM.
`CCNC(=O)NCC(=O)N(C)c1ccc(Cl)c(COc2cccn3c(Br)c(C)nc23)c1Cl` had an inhibition in vivo at 1 mg/kg with Cavia porcellus of 57.2%. Further, the IC50 on B2 bradykinin receptor worked out at 9 nM. Besides, in data set [1], the half-life was 30 min. In addition, the AUC in data set [2] was found to be 58900 ng·h/mL. In addition, the bioavailability in data set [3] is 75%. Also, the peak level in data set [4] (Cmax) was 52600 ng/mL.
`CCc1cn2cccc(OCc3c(Cl)cccc3Cl)c2n1` gave an IC50 on B2 bradykinin receptor of 10000 nM.
Still for that read-out and setting: then `Cc1nc2c(C(=O)Oc3c(Cl)cccc3Cl)cccn2c1Br`, with > 100000 nM; and `Cc1nc2c(OCc3c(F)cccc3F)cccn2c1Cl`, with 1800 nM; and `Cc1nc2c(OCc3c(Br)cccc3Br)cccn2c1Cl`, with 1700 nM.
Compound `CC(=O)N(C)CC(=O)N(C)c1ccc(Cl)c(COc2cccn3c(Br)c(C)nc23)c1Cl` registered a half-inhibitory concentration (IC50) at B2 bradykinin receptor of 1600 nM. The IC50 values of the last two compounds are within 1.5-fold of each other.
For `Cc1nc2c(/C=C/c3c(Cl)cccc3Cl)cccn2c1Br`, the IC50 at B2 bradykinin receptor was > 100000 nM.
Same read-out and setting: the value for `Cc1nc2c(NCc3c(Cl)cccc3Cl)cccn2c1Cl` was 1200 nM; that for `CC(=O)NCCC(=O)N(C)c1ccc(Cl)c(COc2cccn3c(Br)c(C)nc23)c1Cl` was 810 nM; that for `CNC(=O)N(C)c1ccc(Cl)c(COc2cccn3c(Br)c(C)nc23)c1Cl` was 350 nM.
On the same count and under the same terms, then `CCn1c(C)cc(C#N)c1-c1ccc(COc2cc(C)nc3ccccc23)cc1`, with 31000 nM; and `CC(=O)N(C)c1ccc(Cl)c(COc2cccn3c(Br)c(C)nc23)c1Cl`, with 54 nM; and `Cc1nc2c(NC(=O)c3c(Cl)cccc3Cl)cccn2c1Cl`, with > 100000 nM.
The same measure, in the same setting: then `FC(F)(F)c1cn2cccc(OCc3c(Cl)cccc3Cl)c2n1`, with > 100000 nM; and `Cc1nc2c(OCc3c(Cl)ccc(N)c3Cl)cccn2c1Br`, with 1500 nM.
With `CCC(=O)NCC(=O)N(C)c1ccc(Cl)c(COc2cccn3c(Br)c(C)nc23)c1Cl`, the inhibition in vivo at 1 mg/kg with Cavia porcellus was found to be 48.4%. On B2 bradykinin receptor, the IC50 was found to be 19 nM.
The matching figures for `Cc1nc2c(OCc3c(Cl)ccc(N(C)C(=O)CNS(C)(=O)=O)c3Cl)cccn2c1Br`: 48.4% and 580 nM.
The matching figures for `CCCNC(=O)NCC(=O)N(C)c1ccc(Cl)c(COc2cccn3c(Br)c(C)nc23)c1Cl`: 62.4% and 26 nM.
As for `CCCCC(=O)NCC(=O)N(C)c1ccc(Cl)c(COc2cccn3c(Br)c(C)nc23)c1Cl`, in the data set with Cavia porcellus, the inhibition in vivo at 1 mg/kg turned out to be 29.7%. This compound also had an IC50 at B2 bradykinin receptor of 7.8 nM.
Taken in the same sequence, the figures for `CNC(=O)NCC(=O)N(C)c1ccc(Cl)c(COc2cccn3c(Br)c(C)nc23)c1Cl` were 41.5% and 46 nM.
`CC(=O)NCC(=O)N(C)c1ccc(Cl)c(COc2cccn3c(Br)c(C)nc23)c1Cl.Cl`: 1 mg/kg produced 62.3% inhibition in vivo in the data set with Cavia porcellus. Further, the IC50 on B2 bradykinin receptor amounted to 16 nM. The compound also gave a half-life in data set [1] of 25.2 min. In addition, the AUC in data set [2] turned out to be 3150 ng·h/mL. The peak level in data set [4] (Cmax) was 3640 ng/mL.
